The values that follow come from publication PMC5590686 (Drug Design, Development and Therapy, 2017).

For data set [1] the following is noted: rats, cited from earlier work.
Data set [2] deals with P-gp. Briefly: Rho 123 efflux/accumulation by flow cytometry. The class given is cell-based, rat. The note with it: puerarin 50, peoniflorin 20, menthol 25 μg/mL. A general note: A flow cytometer gives signals particle by particle.
Data set [3] is described as follows: Bidirectional transport of puerarin across RNEC monolayers. The format is in vitro ADME. The note with it: Sprague Dawley, rat. Put shortly: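 RNECs from a male Sprague Dawley rat nasal epithelium, passage 2–3, were seeded at 5×10^5 cells/cm2 on collagen-coated 0.4-μm PET Transwell membranes and grown 3 days at air interface until TEER >500 Ω·cm2. Monolayers were HBSS-washed and equilibrated 30 min at 37°C. Drug was dosed apical or basolateral with shaking at 37°C, receiver sampled 30–180 min, and quantified by C18 HPLC-UV at 250 nm. Papp = regression dQ/dt over donor C and area; ER calculated from both directions.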

Data set [4] relates to Calu-3 cells. The following applies: Calu-3 monolayer, cited from earlier work.
In data set [5] the test system is TJ proteins ZO-1, claudin-1, F-actin. Briefly: Immunofluorescence of TJ proteins in RNECs. The class given is cell-based, rat. The note with it: 3 h; puerarin 50, peoniflorin 20, menthol 25 μg/mL. Put shortly: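 Monolayers grown on PET Transwell membranes (5×10^5 cells/cm2) were exposed to compound media for 3 h at 37°C. They were fixed in cold 4% paraformaldehyde for 30 min and blocked 1 h in goat serum. Anti-ZO-1 or anti-claudin-1 (1:100) was applied overnight at 4°C, then TRITC/FITC secondaries; F-actin was stained with phalloidin (1:150, 30 min, RT), with DAPI counterstain. Fluorescence/confocal imaging used identical settings; AOD = IntDen/Area, expressed as percentage.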

Where only a bound is given, the exact number is not on record here.

The term Papp A→B denotes the apparent permeability from the apical to the basolateral side of a cell layer. The term Papp B→A denotes how fast a substance crosses the layer from the basolateral side. As usually defined, the Papp is a coefficient for how fast a substance crosses the barrier. Higher therefore signals ready permeation. Usually efflux ratio stands for a quotient of directional permeabilities that is used to spot active efflux. Turning to `O=c1c(-c2ccc(O)cc2)coc2c([C@@H]3O[C@H](CO)[C@@H](O)[C@H](O)[C@H]3O)c(O)ccc12` [puerarin, Puerarin], in data set [1] (intranasal versus injection and oral), the “ability of puerarin to target the brain via intranasal administration” value was “higher than that with injection and oral administration”. In addition, the “bioavailability of puerarin following intranasal administration” value in data set [1] (intranasal versus oral, plasma and brain by HPLC) was “significantly higher than that of oral administration”. Also, the “effect on P-gp function (Rho 123 retention)” value (“effect on P-gp function” for short) in data set [2] was “inhibited the function of P-gp”. In data set [3], the Papp A→B at 180 min fell in the range of 1.27 to 1.31 ×10⁻⁶ cm/s, the Papp B→A at 180 min lay within 1.35 to 1.41 ×10⁻⁶ cm/s, the Papp at 180 min was below 1.5 ×10⁻⁶ cm/s and the efflux ratio at 180 min was below 2. Moreover, in data set [4] (both directions), the “Papp of puerarin bidirectional transport” value was below 1.5e-06 cm/s. In addition, the “efflux ratio (ER)” value in data set [4] was below 1.5.

Regarding `C[C@@]12C[C@@]3(O)O[C@@H](O1)[C@]1(COC(=O)c4ccccc4)[C@H]3C[C@@]12O[C@@H]1O[C@H](CO)[C@@H](O)[C@H](O)[C@H]1O` [peoniflorin], the “effect on P-gp function” value in data set [2] was “inhibited the function of P-gp”. In addition, the “effect of coadministration on Papp of puerarin” value in data set [4] is “remained unaltered”.

In the case of `CC1CCC(C(C)C)C(O)C1` (centres unmarked) [menthol], the “effect on P-gp function” value in data set [2] is reported as “inhibited the function of P-gp”. For the same compound, the “immunostaining / AOD of ZO-1, claudin-1 and F-actin versus control” value in data set [5] is recorded as “weaker than that of the control group”. For the same compound, the “effect of coadministration on Papp of puerarin” value in data set [4] is listed as “significantly (P<0.05) improved”.
